Measured values: ChEMBL document CHEMBL1142519, “Synthesis and antiprotozoal activity of cationic 2-phenylbenzofurans” (J Med Chem, 2008)
Activity calls are given as the source filed them. The rule behind the calls is not given here.

How the values were obtained:
[1] = test system: Leishmania donovani; test: Antileishmanial activity against Leishmania donovani MHOM/SD/62/1S-CL2D axenic amastigotes; format: functional, organism-based
Procedure, shortened: (§1)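 IC50 values in µM, each the average of duplicate determinations. Parasites were T. b. rhodesiense STIB900 and axenic amastigotes of L. donovani MHOM/SD/62/1S-CL2D. Cytotoxicity was run on rat L6 myoblast cells.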

[2] = test system: Trypanosoma brucei rhodesiense; test: Antitrypanosomal activity against Trypanosoma brucei rhodesiense STIB 900 infected acute mouse model assessed as cured mouse at 1 mg/kg, ip daily for 4 days; format: functional, organism-based; parameters: dose 1 mg/kg
Procedure, shortened: (§2)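 STIB900 acute mouse model of trypanosomiasis with intraperitoneal dosing. The regimens were daily for 4 days at 20, 5 or 1 mg/kg, or a single 10 mg/kg dose. A cure is a mouse that survives and is parasite-free for 60 days. Average days of survival are also recorded.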

[3] = test system: Trypanosoma brucei rhodesiense; test: Antitrypanosomal activity against Trypanosoma brucei rhodesiense STIB 900 infected acute mouse model assessed as survival time at 5 mg/kg, ip administered daily for 4 days; format: functional; settings: route intraperitoneal
Procedure, shortened: (§3)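 STIB900 acute mouse model of T. b. rhodesiense infection, with intraperitoneal dosing. Read-out is the average days of survival of treated mice. Cures are counted as mice that survive and stay parasite-free for 60 days.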

[4] = test system: Trypanosoma brucei rhodesiense; test: Antitrypanosomal activity against Trypanosoma brucei rhodesiense STIB 900 infected acute mouse model assessed as survival time at 1 mg/kg, ip administered daily for 4 days; format: functional; settings: route intraperitoneal; procedure, shortened: as §3
[5] = test system: Trypanosoma brucei rhodesiense; test: Antitrypanosomal activity against Trypanosoma brucei rhodesiense STIB 900 bloodstream trypomastigotes; format: functional, organism-based; procedure, shortened: as §1
[6] = test system: Trypanosoma brucei rhodesiense; test: Antitrypanosomal activity against Trypanosoma brucei rhodesiense STIB 900 infected acute mouse model assessed as cured mouse at 10 mg/kg, ip; format: functional, organism-based; parameters: dose 10 mg/kg; procedure, shortened: as §2
[7] = Selectivity index, ratio of IC50 for rat L6 cells to IC50 for Leishmania donovani MHOM/SD/62/1S-CL2D; format: toxicity, cell-based; settings: read-out: Ratio IC50
Procedure, shortened: (§4)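 Ratio of the L6 rat myoblast cytotoxicity IC50 to the IC50 against the parasite named in the line. Each IC50 is the average of duplicate determinations.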

[8] = test system: L6; test: Cytotoxicity against rat L6 cells; format: cell-based; procedure, shortened: as §1
[9] = Selectivity index, ratio of IC50 for rat L6 cells to IC50 for chloroquine-resistant Plasmodium falciparum K1; format: toxicity, cell-based; settings: read-out: Ratio IC50; procedure, shortened: as §4
[10] = test system: Plasmodium falciparum; test: Antiplasmodial activity against chloroquine-resistant Plasmodium falciparum K1; format: functional, organism-based
Procedure, shortened: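 In vitro IC50 against chloroquine-resistant P. falciparum K1, reported as the average of duplicate determinations.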

[11] = Selectivity index, ratio of IC50 for rat L6 cells to IC50 for Trypanosoma brucei rhodesiense STIB 900; format: toxicity, cell-based; settings: read-out: Ratio IC50; procedure, shortened: as §4
[12] = test system: Trypanosoma brucei rhodesiense; test: Antitrypanosomal activity against Trypanosoma brucei rhodesiense STIB 900 infected acute mouse model assessed as survival time at 10 mg/kg, ip; format: functional; settings: route intraperitoneal; procedure, shortened: as §3
[13] = test system: Trypanosoma brucei rhodesiense; test: Antitrypanosomal activity against Trypanosoma brucei rhodesiense STIB 900 infected acute mouse model assessed as cured mouse at 8 mg/kg, ip daily for 4 days; format: functional, organism-based; parameters: dose 8 mg/kg
[14] = test system: Trypanosoma brucei rhodesiense; test: Antitrypanosomal activity against Trypanosoma brucei rhodesiense STIB 900 infected acute mouse model assessed as survival time at 2 mg/kg, ip administered daily for 4 days; format: functional; settings: route intraperitoneal
[15] = test system: Trypanosoma brucei rhodesiense; test: Antitrypanosomal activity against Trypanosoma brucei rhodesiense STIB 900 infected acute mouse model assessed as survival time at 8 mg/kg, ip administered daily for 4 days; format: functional; settings: route intraperitoneal
[16] = test system: Trypanosoma brucei rhodesiense; test: Antitrypanosomal activity against Trypanosoma brucei rhodesiense STIB 900 infected acute mouse model assessed as cured mouse at 2 mg/kg, ip daily for 4 days; format: functional, organism-based; parameters: dose 2 mg/kg
[17] = test system: Trypanosoma brucei rhodesiense; test: Antitrypanosomal activity against Trypanosoma brucei rhodesiense STIB 900 infected acute mouse model assessed as cured mouse at 5 mg/kg, ip daily for 4 days; format: functional, organism-based; parameters: dose 5 mg/kg; procedure, shortened: as §2
[18] = test system: Trypanosoma brucei rhodesiense; test: Antitrypanosomal activity against Trypanosoma brucei rhodesiense STIB 900 infected acute mouse model assessed as cured mouse at 20 mg/kg, ip daily for 4 days; format: functional, organism-based; parameters: dose 20 mg/kg; procedure, shortened: as §2
[19] = test system: Trypanosoma brucei rhodesiense; test: Antitrypanosomal activity against Trypanosoma brucei rhodesiense STIB 900 infected acute mouse model assessed as survival time at 20 mg/kg, ip administered daily for 4 days; format: functional; settings: route intraperitoneal; procedure, shortened: as §3

## CC(C)NC(=N)c1ccc(-c2cc3cc(C(=N)NC(C)C)ccc3o2)cc1
[1]
  IC50: 1600 nM
[2]
  Activity: inactive
[3]
  Survival: >53 days
[4]
  Survival: 15.3 days
[5]
  IC50: 125 nM
[6]
  Activity: inactive
[7]
  selectivity ratio: > 125
[8]
  IC50: > 198000 nM
[9]
  selectivity ratio: > 2710
[10]
  IC50: 73 nM
[11]
  selectivity ratio: > 1580

## Oc1cc(C2=NCCN2)ccc1-c1cc2cc(C3=NCCN3)ccc2o1
[1]
  IC50: 5800 nM
[2]
  Activity: inactive
[3]
  Survival: >60 days
[4]
  Survival: 20 days
[5]
  IC50: 8 nM
[6]
  Activity: inactive
[7]
  selectivity ratio: 26
[8]
  IC50: 150000 nM
[12]
  Survival: 23.5 days
[9]
  selectivity ratio: 25000
[10]
  IC50: 6 nM
[11]
  selectivity ratio: 18800

## Nc1nc(N)nc(Nc2ccc([As]3SCC(CO)S3)cc2)n1 (stereo not drawn) [MELARSOPROL]
[13]
  Activity: Active
[14]
  Survival: >60 days
[2]
  Activity: Active
[4]
  Survival: >51.5 days
[15]
  Survival: >60 days
[16]
  Activity: Active

## N=C(N)c1ccc(O)c(-c2cc3cc(C(=N)N)ccc3o2)c1
[1]
  IC50: 20000 nM
[2]
  Activity: inactive
[3]
  Survival: >60 days
[4]
  Survival: 26 days
[17]
  Activity: Active
[5]
  IC50: 5 nM
[7]
  selectivity ratio: > 11
[8]
  IC50: > 217000 nM
[12]
  Survival: >51.5 days
[9]
  selectivity ratio: > 274
[10]
  IC50: 793 nM
[11]
  selectivity ratio: > 43400

## N=C(N)c1ccc(-c2cc3ccc(C(=N)N)cc3[nH]2)cc1 [DAPI]
[3]
  Survival: >40.8 days
[18]
  Activity: Active
[17]
  Activity: inactive
[5]
  IC50: 17 nM
[8]
  IC50: 860 nM
[9]
  selectivity ratio: 287
[10]
  IC50: 3 nM
[11]
  selectivity ratio: 51
[19]
  Survival: >60 days

## CC(C)NC(=N)c1ccc(-c2cc3cc(C(=N)NC(C)C)cc(O)c3o2)c(O)c1
[1]
  IC50: 46000 nM
[2]
  Activity: inactive
[3]
  Survival: >60 days
[4]
  Survival: 26.3 days
[17]
  Activity: Active
[5]
  IC50: 23 nM
[7]
  selectivity ratio: > 4
[8]
  IC50: > 179000 nM
[12]
  Survival: >50.7 days
[9]
  selectivity ratio: > 577
[10]
  IC50: 310 nM
[11]
  selectivity ratio: > 7780

## CC(C)NC(=N)c1ccc(-c2cc3cc(C(=N)NC(C)C)ccc3o2)c(O)c1
[1]
  IC50: 1800 nM
[2]
  Activity: inactive
[3]
  Survival: >50.5 days
[4]
  Survival: 18.5 days
[5]
  IC50: 21 nM
[6]
  Activity: inactive
[7]
  selectivity ratio: > 101
[8]
  IC50: > 183000 nM
[12]
  Survival: 26.8 days
[9]
  selectivity ratio: > 6540
[10]
  IC50: 28 nM
[11]
  selectivity ratio: > 8710

## COc1cc(C2=NCCN2)cc2cc(-c3ccc(C4=NCCN4)cc3)oc12
[1]
  IC50: 4500 nM
[18]
  Activity: inactive
[5]
  IC50: 124 nM
[7]
  selectivity ratio: 5
[8]
  IC50: 19900 nM
[9]
  selectivity ratio: 622
[10]
  IC50: 32 nM
[11]
  selectivity ratio: 160
[19]
  Survival: 11.5 days
